According to ChEMBL document CHEMBL1154440, “Design and synthesis of 2-(2,6-dibromophenyl)-3-heteroaryl-1,3-thiazolidin-4-ones as anti-HIV agents” (Eur J Med Chem, 2008):
The source made the active and inactive calls. The calls are words filed in the database; no cut-off is given here.

Key:
[1] = tested on: Human immunodeficiency virus 1; experiment: Antiviral activity against HIV1 3B replication in human MT4 cells assessed as inhibition of virus-induced cytopathic effect after 5 days by tetrazolium-based colorimetric assay; type: functional, organism-based; conditions: Human immunodeficiency virus 1, 3B, MT4, 120 h
[2] = Cytotoxicity against human MT4 cells by MTT assay; type: cell-based
How it was run: (§1)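 CC50 was measured in parallel with the antiviral assays. It is the compound concentration that reduced by 50% the number of viable cells in mock-infected MT-4 or CEM cultures.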

[3] = Selectivity index, ratio of CC50 for human MT4 cells to EC50 for HIV1 3B; type: toxicity, cell-based; conditions: read-out: Ratio CC50/EC50
How it was run: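 Selectivity index is CC50/EC50. CC50 comes from the viable-cell count in mock-infected MT-4 cells.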

[4] = target: Human immunodeficiency virus type 1 reverse transcriptase (Human immunodeficiency virus 1) (UniProt Q72547); experiment: Inhibition of HIV1 reverse transcriptase at 100 ug/ml after 1 hr by microtiter plate ELISA
How it was run: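 Nonradioactive kit ELISA. HIV-1 RT, template/primer and biotin- and DIG-labelled dNTPs were incubated in lysis buffer with or without inhibitor for 1 h at 37 °C. Product was captured on streptavidin and detected with anti-DIG-peroxidase and ABTS substrate. Absorbance at 405 nm is proportional to RT activity.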

[5] = Cytotoxicity against human CEM cells by MTT assay; type: cell-based; conditions: CEM cells (CCRF-CEM); how it was run: as §1
[6] = Selectivity index, ratio of CC50 for human CEM cells to EC50 for HIV1 3B; type: toxicity, cell-based, CCRF-CEM; conditions: read-out: Ratio CC50/EC50
[7] = tested on: Human immunodeficiency virus 2; experiment: Antiviral activity against HIV2 ROD replication in human MT4 cells assessed as inhibition of virus-induced cytopathic effect at subtoxic concentration after 5 days by tetrazolium-based colorimetric assay; type: functional, organism-based
[8] = tested on: Human immunodeficiency virus 1; experiment: Antiviral activity against HIV1 3B replication in human CEM cells assessed as inhibition of virus-induced syncytium formation after 4 days; conditions: Human immunodeficiency virus 1, 3B, CCRF-CEM, 96 h
[9] = tested on: Human immunodeficiency virus 2; experiment: Antiviral activity against HIV2 ROD replication in human CEM cells assessed as inhibition of virus-induced syncytium formation at subtoxic concentration after 4 days; conditions: CCRF-CEM

| Structure (SMILES) | EC50 [1] [nM] | CC50 [2] [µM] | selectivity ratio [3] | inhibition [4] [%] | CC50 [5] [µM] | selectivity ratio [6] | Activity [7] | EC50 [8] [nM] | Activity [9] |
| --- | --- | --- | --- | --- | --- | --- | --- | --- | --- |
| Cc1ccnc(N2C(=O)CSC2c2c(Br)cccc2Br)n1 (centres undefined) | 40 | 33.9 | 757 | 100 | 36.3 | 930 | inactive | 40 | inactive |
| Clc1cccc(Cl)c1C1SCc2nc3ccccc3n21 (centres undefined) | – | – | 16 | – | – | – | inactive | – | inactive |
| O=C1CSC(c2c(Br)cccc2Br)N1Cc1ccccn1 (centres undefined) | 840 | 174 | 209 | 97.6 | 117 | 283 | inactive | 630 | inactive |
| O=C1CSC(c2c(Br)cccc2Br)N1Cc1cccs1 (centres undefined) | 580 | 34.6 | 59 | 84.3 | 35.6 | 59 | inactive | 600 | inactive |
| Cc1nc(N2C(=O)CSC2c2c(Br)cccc2Br)nc(C)c1C (centres undefined) | 60 | 227 | 3720 | 100 | > 273 | > 5020 | inactive | 60 | inactive |
| Cc1nc(N2C(=O)CSC2c2c(Br)cccc2Br)ccc1Br (centres undefined) | 1030 | 98 | 96 | 61.4 | 98 | 53 | inactive | 1830 | inactive |
| O=C1CSC(c2c(Br)cccc2Br)N1c1ncccn1 (centres undefined) | 240 | 172 | 687 | 100 | 179 | 769 | inactive | 230 | inactive |
| O=C1CSC(c2c(Br)cccc2Br)N1c1nccs1 (centres undefined) | 500 | 109 | 218 | 69.5 | 109 | 194 | inactive | 560 | inactive |
| Cc1cc(-c2ccccc2)nc(N2C(=O)CSC2c2c(Br)cccc2Br)n1 (centres undefined) | > 8650 | 184 | < 21 | 17.8 | – | – | inactive | – | inactive |
| Cc1cc(C)nc(N2C(=O)CSC2c2c(Br)cccc2Br)n1 (centres undefined) | – | – | – | 100 | – | – | – | – | – |
| O=C1CSC(c2c(Br)cccc2Br)N1c1cccc(C(F)(F)F)n1 (centres undefined) | 4560 | 30 | 7 | 23.9 | 29.8 | 8 | inactive | 3960 | inactive |
| Cc1cc(N2C(=O)CSC2c2c(Br)cccc2Br)nc(C)n1 (centres undefined) | 5210 | 33.4 | 6 | 66.4 | 33.5 | 7 | inactive | 4670 | inactive |
| Cc1cc(C(F)(F)F)nc(N2C(=O)CSC2c2c(Br)cccc2Br)n1 (centres undefined) | 320 | 32.6 | 99 | 85.4 | 59.3 | 161 | inactive | 360 | inactive |
| O=C1CSC(c2c(Br)cccc2Br)N1Cc1ccco1 (centres undefined) | 210 | 36.4 | 171 | 99 | 36.6 | 200 | inactive | 180 | inactive |
| Cc1cccc(N2C(=O)CSC2c2c(Br)cccc2Br)n1 (centres undefined) | 90 | 233 | 2660 | 79.5 | 233 | 2950 | inactive | 80 | inactive |
| Fc1cccc(F)c1C1SCc2nc3ccccc3n21 (centres undefined) [THIAZOLOBENZIMIDAZOLE] | – | – | 54.5 | – | – | 45 | inactive | – | inactive |
| O=C1CSC(c2c(Br)cccc2Br)N1c1ccccn1 (centres undefined) | 220 | 13.1 | 60 | 85.2 | 17.1 | 66 | inactive | 270 | inactive |
| Cc1ccnc2c1NC(=O)c1cccnc1N2C1CC1 [NEVIRAPINE] | 50 | > 50 | > 1000 | – | > 4 | > 370 | inactive | 10 | inactive |
